Results from ChEMBL document CHEMBL4270642, “Boronic ester-linked macrocyclic lipopeptides as serine protease inhibitors targeting Escherichia coli type I signal peptidase” (Eur J Med Chem, 2018).
Values after ≈ are worked out from the molar mass of the structure shown.

How the values were obtained:
[1] = Hemolytic activity in human RBC at 100 uM after 45 mins by spectrophotometric method relative to control; type: ADME, cell-based, Erythrocyte; conditions: red blood cells (erythrocytes), read-out: Activity
Summary of the method: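 Heparinized human blood; red cells washed three times in Tyrode buffer pH 7.4. Compound at 100 µM final with 1% DMSO and 50% RBC, shaken (250 rpm) 45 min at 37 °C. Cells pelleted (1000 × g, 10 min); supernatant haemoglobin at 540 nm. Percent lysis relative to buffer-only and 2% Triton X-100 controls.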

Signal peptidase I = Signal peptidase I (Escherichia coli K-12, UniProt P00803); experiment: Inhibition of Escherichia coli type 1 signal peptidase lepB preincubated for 10 mins followed by Dabcyl-VGGTATAYGAFSRPGLE-(EDANS)-OH substrate addition measured after 2 hrs by FRET based assay
Chain of Signal peptidase I (P00803 whole entry): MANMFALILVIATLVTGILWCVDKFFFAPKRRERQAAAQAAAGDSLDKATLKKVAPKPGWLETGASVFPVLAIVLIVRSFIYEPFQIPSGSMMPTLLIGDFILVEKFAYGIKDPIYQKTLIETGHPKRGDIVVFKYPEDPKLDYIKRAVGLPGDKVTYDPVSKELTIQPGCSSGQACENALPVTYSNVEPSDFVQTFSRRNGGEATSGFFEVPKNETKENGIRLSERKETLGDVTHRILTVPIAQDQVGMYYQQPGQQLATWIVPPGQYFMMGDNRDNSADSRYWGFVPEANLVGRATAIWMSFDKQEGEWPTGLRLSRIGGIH
Summary of the method: (§1)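 EcLepB (about 50 nM estimated) preincubated 10 min with compound. Reaction started with Dabcyl/EDANS FRET peptide at 8 µM final (Km 20 µM). Fluorescence followed continuously at 535 nm, 22 °C, for 2 h. Cleavage rates plotted against inhibitor concentration; IC50 from non-linear regression of sigmoidal dose-response curves.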

Escherichia coli [2] = experiment: Antibacterial activity against Escherichia coli ATCC 25922 after 16 to 20 hrs by broth microdilution method; type: functional
Summary of the method: (§2)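 Broth microdilution in cation-adjusted Mueller-Hinton II per EUCAST/CLSI; two-fold compound series 64 down to 0.25 µg/mL final. Inoculum from fresh colonies (non-selective agar, 18-24 h, 35 ± 2 °C), adjusted to 0.5 McFarland, diluted to about 5 × 10^5 CFU/mL final. Static incubation 16-20 h at 35 ± 2 °C; MIC read visually as complete growth inhibition against medium-only wells.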

Escherichia coli [3] = experiment: Antibacterial activity against tolC deficient Escherichia coli CH3130 after 16 to 20 hrs by broth microdilution method; type: functional; summary of the method: as §2
Escherichia coli [4] = experiment: Antibacterial activity against Escherichia coli D22 CGSG 5163 harboring Ips mutant after 16 to 20 hrs by broth microdilution method; type: functional
Summary of the method: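 Broth microdilution in cation-adjusted Mueller-Hinton II broth, following EUCAST and CLSI guidelines. Two-fold series at final concentrations 64 down to 0.25 µg/mL, with medium-only and growth controls. Inoculum from fresh colonies (18-24 h, 35 °C ± 2 °C) adjusted to 0.5 McFarland, final ≈5 × 10^5 CFU/mL. Plates incubated unshaken 16-20 h at 35 °C ± 2 °C. MIC read visually as complete inhibition of growth.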

Pseudomonas aeruginosa [5] = experiment: Antibacterial activity against Pseudomonas aeruginosa PAO1 after 16 to 20 hrs by broth microdilution method; type: functional; summary of the method: as §2
Pseudomonas aeruginosa [6] = experiment: Antibacterial activity against efflux defective Pseudomonas aeruginosa PAO750 after 16 to 20 hrs by broth microdilution method; type: functional; summary of the method: as §2
Klebsiella pneumoniae = experiment: Antibacterial activity against Klebsiella pneumoniae ATCC 13883 after 16 to 20 hrs by broth microdilution method; type: functional; summary of the method: as §2
HepG2 = experiment: Cytotoxicity against human HepG2 cells after 72 hrs by FMSA; type: cell-based; conditions: HepG2, 72 h
Summary of the method: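 HepG2 (ATCC) grown in EMEM with 10% FBS, pen/strep, 2 mM L-glutamine, used up to 20 passages. Seeded at 1000 cells/well, cultured overnight, then dosed acoustically from DMSO stocks. Eight two-fold dilutions in duplicate from top 64 or 32 µM; 72 h at 37 °C, 5% CO2. Fluorescein diacetate hydrolysis read at ex 485/em 530 nm; IC50 by non-linear regression.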

Acinetobacter baumannii = experiment: Antibacterial activity against Acinetobacter baumannii ATCC 19606 after 16 to 20 hrs by broth microdilution method; type: functional; conditions: ATCC 19606 = CIP 70.34 = JCM 6841; summary of the method: as §2
Staphylococcus aureus = experiment: Antibacterial activity against Staphylococcus aureus ATCC 29213 after 16 to 20 hrs by broth microdilution method; type: functional; summary of the method: as §2
[7] = biological target: Signal peptidase I (Escherichia coli K-12) (UniProt P00803); experiment: Inhibition of Escherichia coli type 1 signal peptidase lepB assessed as residual activity at 10 uM preincubated for 10 mins followed by Dabcyl-VGGTATAYGAFSRPGLE-(EDANS)-OH substrate addition measured after 2 hrs by FRET based assay (reference value: 100%); summary of the method: as §1
Chain of Signal peptidase I (Escherichia coli K-12) (P00803 whole entry): as above

[8] = biological target: Signal peptidase I (Escherichia coli K-12) (UniProt P00803); experiment: Inhibition of Escherichia coli type 1 signal peptidase lepB assessed as residual activity at 5 uM preincubated for 10 mins followed by Dabcyl-VGGTATAYGAFSRPGLE-(EDANS)-OH substrate addition measured after 2 hrs by FRET based assay (reference value: 100%); summary of the method: as §1
[9] = biological target: Signal peptidase I (Escherichia coli K-12) (UniProt P00803); experiment: Inhibition of Escherichia coli type 1 signal peptidase lepB assessed as residual activity at 2.5 uM preincubated for 10 mins followed by Dabcyl-VGGTATAYGAFSRPGLE-(EDANS)-OH substrate addition measured after 2 hrs by FRET based assay (reference value: 100%); summary of the method: as §1
[10] = biological target: Signal peptidase I (Escherichia coli K-12) (UniProt P00803); experiment: Inhibition of Escherichia coli type 1 signal peptidase lepB assessed as residual activity at 1.25 uM preincubated for 10 mins followed by Dabcyl-VGGTATAYGAFSRPGLE-(EDANS)-OH substrate addition measured after 2 hrs by FRET based assay (reference value: 100%); summary of the method: as §1
[11] = biological target: Signal peptidase I (Escherichia coli K-12) (UniProt P00803); experiment: Inhibition of Escherichia coli type 1 signal peptidase lepB assessed as residual activity at 0.625 uM preincubated for 10 mins followed by Dabcyl-VGGTATAYGAFSRPGLE-(EDANS)-OH substrate addition measured after 2 hrs by FRET based assay (reference value: 100%); summary of the method: as §1
[12] = biological target: Signal peptidase I (Escherichia coli K-12) (UniProt P00803); experiment: Inhibition of Escherichia coli type 1 signal peptidase lepB assessed as residual activity at 0.3125 uM preincubated for 10 mins followed by Dabcyl-VGGTATAYGAFSRPGLE-(EDANS)-OH substrate addition measured after 2 hrs by FRET based assay (reference value: 100%); summary of the method: as §1
[13] = biological target: Signal peptidase I (Escherichia coli K-12) (UniProt P00803); experiment: Inhibition of Escherichia coli type 1 signal peptidase lepB assessed as residual activity at 0.1563 uM preincubated for 10 mins followed by Dabcyl-VGGTATAYGAFSRPGLE-(EDANS)-OH substrate addition measured after 2 hrs by FRET based assay (reference value: 100%); summary of the method: as §1
[14] = biological target: Signal peptidase I (Escherichia coli K-12) (UniProt P00803); experiment: Inhibition of Escherichia coli type 1 signal peptidase lepB assessed as residual activity at 0.0781 uM preincubated for 10 mins followed by Dabcyl-VGGTATAYGAFSRPGLE-(EDANS)-OH substrate addition measured after 2 hrs by FRET based assay (reference value: 100%); summary of the method: as §1
[15] = biological target: Signal peptidase I (Escherichia coli K-12) (UniProt P00803); experiment: Inhibition of Escherichia coli type 1 signal peptidase lepB assessed as residual activity at 0.0391 uM preincubated for 10 mins followed by Dabcyl-VGGTATAYGAFSRPGLE-(EDANS)-OH substrate addition measured after 2 hrs by FRET based assay (reference value: 100%); summary of the method: as §1
[16] = biological target: Signal peptidase I (Escherichia coli K-12) (UniProt P00803); experiment: Inhibition of Escherichia coli type 1 signal peptidase lepB assessed as residual activity at 0.0195 uM preincubated for 10 mins followed by Dabcyl-VGGTATAYGAFSRPGLE-(EDANS)-OH substrate addition measured after 2 hrs by FRET based assay (reference value: 100%); summary of the method: as §1
[17] = biological target: Signal peptidase I (Escherichia coli K-12) (UniProt P00803); experiment: Inhibition of Escherichia coli type 1 signal peptidase lepB assessed as residual activity at 0.0098 uM preincubated for 10 mins followed by Dabcyl-VGGTATAYGAFSRPGLE-(EDANS)-OH substrate addition measured after 2 hrs by FRET based assay (reference value: 100%); summary of the method: as §1
[18] = biological target: Signal peptidase I (Escherichia coli K-12) (UniProt P00803); experiment: Inhibition of Escherichia coli type 1 signal peptidase lepB assessed as residual activity at 0.0049 uM preincubated for 10 mins followed by Dabcyl-VGGTATAYGAFSRPGLE-(EDANS)-OH substrate addition measured after 2 hrs by FRET based assay (reference value: 100%); summary of the method: as §1
[19] = biological target: Signal peptidase I (Escherichia coli K-12) (UniProt P00803); experiment: Inhibition of Escherichia coli type 1 signal peptidase lepB assessed as residual activity at 0.0024 uM preincubated for 10 mins followed by Dabcyl-VGGTATAYGAFSRPGLE-(EDANS)-OH substrate addition measured after 2 hrs by FRET based assay (reference value: 100%); summary of the method: as §1
[20] = biological target: Signal peptidase I (Escherichia coli K-12) (UniProt P00803); experiment: Inhibition of Escherichia coli type 1 signal peptidase lepB assessed as residual activity at 0.0012 uM preincubated for 10 mins followed by Dabcyl-VGGTATAYGAFSRPGLE-(EDANS)-OH substrate addition measured after 2 hrs by FRET based assay (reference value: 100%); summary of the method: as §1
[21] = biological target: Signal peptidase I (Escherichia coli K-12) (UniProt P00803); experiment: Inhibition of Escherichia coli type 1 signal peptidase lepB assessed as residual activity at 0.0006 uM preincubated for 10 mins followed by Dabcyl-VGGTATAYGAFSRPGLE-(EDANS)-OH substrate addition measured after 2 hrs by FRET based assay (reference value: 100%); summary of the method: as §1

`CCCCCCc1ccc(-c2ccc(C(=O)N[C@@H](CCCNC(=N)N)C(=O)N[C@H](C(=O)N[C@@H](C)C(=O)N[C@H]3Cc4cn(nn4)CCCN4C[C@@H]5OB(O[C@@H]5C4)[C@H](C)NC3=O)[C@@H](C)O)cc2)cc1` showed a hemolysis at 0.75 h, 100 µM [1] of 21%, an IC50 (Signal peptidase I) of 41 nM and an MIC (Escherichia coli [2]) of 16 µg/mL (≈ 17.3 µM). The MIC (Escherichia coli [3]) was 4 µg/mL (≈ 4.32 µM), the MIC (Escherichia coli [4]) was 8 µg/mL (≈ 8.63 µM) and the MIC (Pseudomonas aeruginosa [5]) was > 64 µg/mL. It also gave an MIC (Pseudomonas aeruginosa [6]) of 32 µg/mL (≈ 34.5 µM), an MIC (Klebsiella pneumoniae) of 16 µg/mL (≈ 17.3 µM) and an IC50 (HepG2) of 2400 nM. The MIC (Acinetobacter baumannii) was 16 µg/mL (≈ 17.3 µM), the MIC (Staphylococcus aureus) was 16 µg/mL (≈ 17.3 µM) and the Activity [7] was 22.9%. For the same compound, the Activity [8] was 27.7%, the Activity [9] was 32.8% and the Activity [10] was 35.7%. For the same compound, the Activity [11] was 36%, the Activity [12] was 39.1% and the Activity [13] was 41.7%. For the same compound, the Activity [14] was 46.5%, the Activity [15] was 76.8% and the Activity [16] was 97.2%. The Activity [17] was 101%, the Activity [18] was 105% and the Activity [19] was 102%. For the same compound, the Activity [20] was 106% and the Activity [21] was 108%.
